Experimental findings from ChEMBL document CHEMBL3393046, “Conformationally-locked N-glycosides: exploiting long-range non-glycone interactions in the design of pharmacological chaperones for Gaucher disease” (Eur J Med Chem, 2015) are described below.

Experiment [1] has as its target T1, Lysosomal acid glucosylceramidase (Homo sapiens, UniProt P04062).
T1 sequence (P04062 whole entry): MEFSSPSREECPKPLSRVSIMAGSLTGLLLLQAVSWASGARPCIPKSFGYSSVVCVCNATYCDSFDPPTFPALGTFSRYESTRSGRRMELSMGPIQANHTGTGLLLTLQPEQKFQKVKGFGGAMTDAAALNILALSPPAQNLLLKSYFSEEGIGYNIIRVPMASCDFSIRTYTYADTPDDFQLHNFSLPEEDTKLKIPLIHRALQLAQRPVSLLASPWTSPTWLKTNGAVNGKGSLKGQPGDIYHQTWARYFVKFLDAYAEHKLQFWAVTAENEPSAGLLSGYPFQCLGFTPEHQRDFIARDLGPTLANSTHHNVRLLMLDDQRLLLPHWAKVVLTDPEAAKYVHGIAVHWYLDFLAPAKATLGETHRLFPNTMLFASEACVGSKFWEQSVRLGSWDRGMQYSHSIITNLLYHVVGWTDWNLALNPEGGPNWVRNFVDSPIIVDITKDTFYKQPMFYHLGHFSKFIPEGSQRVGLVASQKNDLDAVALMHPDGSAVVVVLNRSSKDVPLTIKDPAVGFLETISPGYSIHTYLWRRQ
Briefly: Inhibition of human beta-glucocerebrosidase at pH 7.0 by spectrophotometry.

In experiment [2] the target is T1, Lysosomal acid glucosylceramidase. Briefly: Inhibition of human beta-glucocerebrosidase at pH 5.0 by spectrophotometry.
In a further experiment the test system is Saccharomyces bayanus. The experiment in a line: Inhibition of yeast alpha-glucosidase at 2 mM incubated for 10 to 30 mins using p-nitrophenyl alpha-D-glycopyranoside substrate by spectrophotometry. The procedure, abridged: (§1)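 Reaction started by adding enzyme to substrate, without or with various inhibitor concentrations, in phosphate or phosphate-citrate buffer (α/β-mannosidase, amyloglucosidase) at each enzyme's optimal pH. Incubation 10–30 min at 37 °C (55 °C for amyloglucosidase), timed for 10–20% conversion. Stopped with 1 M Na₂CO₃, or for trehalase by heating then GLC-Trinder. Absorbance 405 nm (trehalase 492 nm). Approximate Ki from fixed substrate near Km.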

Another experiment is filed under the species Homo sapiens. Briefly: Inhibition of alpha-galactosidase (unknown origin) by spectrophotometry.
In a further experiment the test system is Saccharomyces cerevisiae. Briefly: Inhibition of yeast isomaltase at 2 mM incubated for 10 to 30 mins by spectrophotometry. The procedure, abridged: as §1
Experiment [3] has as its target Beta-galactosidase (Escherichia coli K-12) (UniProt P00722). The experiment in a line: Inhibition of Escherichia coli beta-galactosidase at 2 mM incubated for 10 to 30 mins using o-nitrophenyl beta-D-galactopyranoside substrate by spectrophotometry. In a few lines: as §1
The next experiment deals with Prunus dulcis. Briefly: Inhibition of almonds beta-glucosidase at 2 mM incubated for 10 to 30 mins using p-nitrophenyl beta-D-glycopyranoside substrate by spectrophotometry. In a few lines: as §1
Experiment [4] concerns the target T2, Beta-galactosidase (Homo sapiens) (UniProt P16278).
T2 sequence (whole entry): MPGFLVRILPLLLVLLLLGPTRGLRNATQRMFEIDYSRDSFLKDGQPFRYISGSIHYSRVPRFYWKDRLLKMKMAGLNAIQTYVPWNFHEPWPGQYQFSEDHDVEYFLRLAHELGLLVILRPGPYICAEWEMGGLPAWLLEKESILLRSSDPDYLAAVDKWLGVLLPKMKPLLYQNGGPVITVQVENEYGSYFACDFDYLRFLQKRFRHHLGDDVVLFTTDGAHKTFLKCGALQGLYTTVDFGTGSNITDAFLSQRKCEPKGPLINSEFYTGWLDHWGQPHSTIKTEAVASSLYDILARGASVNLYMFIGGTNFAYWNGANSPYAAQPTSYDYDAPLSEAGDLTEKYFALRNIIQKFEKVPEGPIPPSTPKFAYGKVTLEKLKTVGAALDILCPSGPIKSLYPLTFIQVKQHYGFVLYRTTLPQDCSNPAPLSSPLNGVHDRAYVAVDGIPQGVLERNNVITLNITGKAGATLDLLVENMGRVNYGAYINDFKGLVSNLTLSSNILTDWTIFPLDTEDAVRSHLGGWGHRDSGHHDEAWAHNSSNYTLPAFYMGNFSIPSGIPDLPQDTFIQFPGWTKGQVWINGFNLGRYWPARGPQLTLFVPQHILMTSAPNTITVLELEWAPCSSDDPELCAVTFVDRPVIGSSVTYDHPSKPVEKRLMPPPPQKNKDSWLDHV
The experiment in a line: Inhibition of beta-galactosidase (unknown origin) by spectrophotometry.

In experiment [5] the target is T3, Uncharacterized protein (Sus scrofa) (UniProt I3LIR5).
T3 sequence (whole entry): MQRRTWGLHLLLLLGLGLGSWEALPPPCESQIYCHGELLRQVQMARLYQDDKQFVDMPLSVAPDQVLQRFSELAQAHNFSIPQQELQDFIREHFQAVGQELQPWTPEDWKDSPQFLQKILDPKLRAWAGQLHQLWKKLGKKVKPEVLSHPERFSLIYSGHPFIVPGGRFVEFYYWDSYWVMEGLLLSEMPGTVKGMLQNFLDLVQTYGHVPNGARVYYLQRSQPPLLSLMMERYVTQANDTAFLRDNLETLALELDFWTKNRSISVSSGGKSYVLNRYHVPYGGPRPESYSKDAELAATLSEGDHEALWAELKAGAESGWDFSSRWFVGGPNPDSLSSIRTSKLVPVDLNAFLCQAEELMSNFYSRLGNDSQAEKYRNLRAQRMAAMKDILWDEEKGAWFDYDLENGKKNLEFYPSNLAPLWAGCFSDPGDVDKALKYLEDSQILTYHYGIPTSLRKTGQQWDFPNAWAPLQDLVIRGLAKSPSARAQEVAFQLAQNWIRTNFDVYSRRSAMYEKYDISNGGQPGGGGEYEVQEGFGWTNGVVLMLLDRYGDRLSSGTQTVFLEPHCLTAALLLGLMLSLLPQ
The experiment in a line: Inhibition of pig kidney trehalase at 2 mM incubated for 10 to 30 mins using alpha,alpha'-trehalose substrate by spectrophotometry. In a few lines:
as §1

The subject of a further experiment is Helix pomatia. The experiment in a line: Inhibition of Helix pomatia beta-mannosidase at 2 mM incubated for 10 to 30 mins using substrate by spectrophotometry. In a few lines: as §1
Experiment [6] addresses Lysosomal alpha-glucosidase (Homo sapiens) (UniProt P10253). The experiment in a line: Inhibition of alpha-glucosidase (unknown origin) by spectrophotometry.
The target of experiment [7] is Alpha-galactosidase (Coffea arabica) (UniProt Q42656). The experiment in a line: Inhibition of green coffee alpha-galactosidase at 2 mM incubated for 10 to 30 mins using p-nitrophenyl alpha-D-glycopyranoside substrate by spectrophotometry. In a few lines: as §1
Sequence of Alpha-galactosidase (Coffea arabica) (Q42656 16-378 limits assumed): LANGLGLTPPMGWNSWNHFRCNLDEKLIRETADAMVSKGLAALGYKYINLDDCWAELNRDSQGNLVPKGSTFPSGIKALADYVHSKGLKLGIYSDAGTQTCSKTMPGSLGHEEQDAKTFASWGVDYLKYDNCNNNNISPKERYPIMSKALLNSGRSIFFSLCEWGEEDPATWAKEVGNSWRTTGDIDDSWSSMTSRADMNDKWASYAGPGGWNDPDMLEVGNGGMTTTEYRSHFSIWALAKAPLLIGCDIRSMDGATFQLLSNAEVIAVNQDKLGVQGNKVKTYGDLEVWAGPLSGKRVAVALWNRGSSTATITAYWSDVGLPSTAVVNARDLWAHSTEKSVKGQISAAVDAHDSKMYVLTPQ
Another experiment concerns Penicillium decumbens. The experiment in a line: Inhibition of Penicillium decumbens naringinase at 2 mM incubated for 10 to 30 mins using substrate by spectrophotometry. In a few lines:
as §1

Calls of active or inactive are those of the source. No cut-off for these calls is given here.

Sequence of Beta-galactosidase (Escherichia coli K-12) (P00722 whole entry): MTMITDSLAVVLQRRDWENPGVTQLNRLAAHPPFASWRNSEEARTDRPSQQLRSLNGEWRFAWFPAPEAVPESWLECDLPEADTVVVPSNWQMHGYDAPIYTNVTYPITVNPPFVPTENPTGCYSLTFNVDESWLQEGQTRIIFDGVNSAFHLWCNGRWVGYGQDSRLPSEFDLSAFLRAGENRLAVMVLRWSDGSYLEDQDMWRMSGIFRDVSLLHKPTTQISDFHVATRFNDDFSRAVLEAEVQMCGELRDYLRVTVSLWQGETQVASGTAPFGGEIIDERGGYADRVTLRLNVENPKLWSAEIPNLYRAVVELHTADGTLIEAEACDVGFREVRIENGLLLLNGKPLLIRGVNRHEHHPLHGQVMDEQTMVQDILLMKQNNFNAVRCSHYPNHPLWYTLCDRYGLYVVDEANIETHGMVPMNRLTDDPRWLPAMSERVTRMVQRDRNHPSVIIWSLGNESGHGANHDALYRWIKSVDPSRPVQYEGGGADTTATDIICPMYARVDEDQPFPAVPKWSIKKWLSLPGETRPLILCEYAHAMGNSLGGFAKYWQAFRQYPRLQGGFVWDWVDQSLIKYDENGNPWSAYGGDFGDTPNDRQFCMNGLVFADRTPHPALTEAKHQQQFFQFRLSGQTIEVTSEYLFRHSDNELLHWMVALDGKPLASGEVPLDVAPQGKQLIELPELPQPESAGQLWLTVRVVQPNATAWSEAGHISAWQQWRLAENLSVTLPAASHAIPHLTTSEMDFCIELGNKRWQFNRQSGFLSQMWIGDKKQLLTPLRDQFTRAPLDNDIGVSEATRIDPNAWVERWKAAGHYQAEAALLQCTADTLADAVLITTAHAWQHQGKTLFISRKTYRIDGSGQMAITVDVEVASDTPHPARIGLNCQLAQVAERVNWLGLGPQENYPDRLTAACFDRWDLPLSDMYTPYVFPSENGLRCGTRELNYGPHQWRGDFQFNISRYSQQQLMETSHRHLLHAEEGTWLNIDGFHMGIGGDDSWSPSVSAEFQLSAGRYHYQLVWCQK

As for `OCCCCCCCCCCCCCCCCSC1=N[C@H]2O[C@H](CO)[C@H](O)[C@H](O)[C@H]2O1`, the IC50 entry in experiment [1] and in experiment [2] was “Not Active” throughout. Moreover, the inhibition entry (in the experiment with Saccharomyces bayanus; in the experiment filed under Homo sapiens; in the experiment on Saccharomyces cerevisiae; in [3]; in the experiment on Prunus dulcis; in experiment [4]) was “inactive” throughout. In addition, the inhibition entry (in [5]; with Helix pomatia; in experiment [6]; in experiment [7]; in the experiment with Penicillium decumbens) was “inactive” each time.

For the molecule `OC[C@H]1O[C@@H]2N=C(SCCCCCCCCCCCCCCCCSC3=N[C@H]4O[C@H](CO)[C@@H](O)[C@H](O)[C@H]4O3)O[C@@H]2[C@@H](O)[C@@H]1O`, the IC50 entry in experiment [1] and in [2] was “Not Active” throughout. In addition, the inhibition result (with Saccharomyces bayanus; in the experiment filed under Homo sapiens; in the experiment on Saccharomyces cerevisiae; in [3]; in the experiment on Prunus dulcis; in experiment [4]) was “inactive” in each case. In addition, the inhibition result (in [5]; in the experiment with Helix pomatia; in [6]; in [7]; in the experiment on Penicillium decumbens) was “inactive” each time.

In the case of `COC(=O)CCCCCCCCCCCCCCCSC1=N[C@H]2O[C@H](CO)[C@@H](O)[C@H](O)[C@H]2O1`, the figures for the IC50 in [1] (read-out: IC50) and in experiment [2] (read-out: IC50) were 33 µM and 300 µM, respectively. For the same molecule, the inhibition entry (in the experiment with Saccharomyces bayanus; in the experiment listed under Homo sapiens; with Saccharomyces cerevisiae; in experiment [3]; in the experiment with Prunus dulcis; in experiment [4]) was “inactive” throughout. Besides, the inhibition result (in [5]; with Helix pomatia; in experiment [6]; in experiment [7]; in the experiment with Penicillium decumbens) was “inactive” each time.

On to `OC[C@H]1O[C@@H]2N=C(SCCCCCCCCCCCCCCCCF)O[C@@H]2[C@@H](O)[C@@H]1O`, for which the values for the IC50 in experiment [1] (read-out: IC50) and in [2] (read-out: IC50) were 3.9 µM and 27 µM, respectively. In addition, the inhibition result (with Saccharomyces bayanus; in the experiment listed under Homo sapiens; in the experiment on Saccharomyces cerevisiae; in [3]; in the experiment on Prunus dulcis; in experiment [4]) was “inactive” in each case. Further, the inhibition result (in experiment [5]; in the experiment with Helix pomatia; in experiment [6]; in experiment [7]; with Penicillium decumbens) was “inactive” each time.
